{"source": "paper PMC5292677", "about": "(Leukemia, 2016)", "key": {"[1]": {"tested_on": "patients with myelofibrosis", "experiment": "Hemoglobin/platelet response and transfusion status", "type": "in vivo, human", "method_in_brief": "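Oral test compound was given QD or BID in continuous 28-day cycles. Hematologic response was scored by IWG-MRT criteria on Day 1 of Cycles 2, 3 and 4, then every 3 cycles. Transfusion dependence was defined as ≥6 units packed red cells in any rolling 12-week interval. Patients without transfusion in the 12 weeks before entry were classed transfusion-free at baseline.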"}, "[2]": {"tested_on": "patients with myelofibrosis", "experiment": "Splenic response by palpation", "type": "in vivo, human", "method_in_brief": "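Spleen size was measured by palpation and response scored by IWG-MRT criteria. Assessments fell on Day 1 of Cycles 2, 3 and 4, then every 3 cycles, during daily oral dosing in continuous 28-day cycles. Analysis covered patients who completed ≥1 cycle and had baseline splenomegaly ≥5 cm.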"}, "[3]": {"tested_on": "JAK2^V617F allele burden", "experiment": "PD: JAK2V617F allele burden", "type": "in vivo, human", "method_in_brief": "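JAK2 allele burden was sampled on Day 1 of Cycles 1, 2 and 4, then every 3 cycles, during continuous 28-day oral dosing. On-treatment values were compared with the predose baseline. Analysis covered patients with ≥1 dose, a baseline value and ≥1 evaluable post-baseline assessment.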"}, "[4]": {"tested_on": "patients with myelofibrosis", "experiment": "Bone marrow fibrosis grade", "type": "in vivo, human", "method_in_brief": "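Adults with myelofibrosis took the oral test compound once or twice daily in continuous 28-day cycles. Bone marrow biopsies were taken at screening (within 28 days before first dose), on Day 1 of Cycle 4, then every 3 cycles, and read at each site. Fibrosis was graded 0–3 and categorized against baseline as improved ≥1 grade, stable, or worsened ≥1 grade.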"}, "[5]": {"tested_on": "cytokines", "experiment": "PD: plasma biomarkers", "type": "in vivo, human", "method_in_brief": "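Predose plasma was drawn on Day 1 of Cycles 1–4. Eighty-eight cytokines/proteins were quantified on a multiplexed HumanMAP v2.0 panel. Analysis covered patients with ≥1 dose, a baseline value and ≥1 evaluable post-baseline sample.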"}, "[6]": {"tested_on": "JAK2", "details": "cited from earlier work"}, "[7]": {"experiment": "Plasma pharmacokinetics", "type": "in vivo, human", "method_in_brief": "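Plasma was sampled on Days 1, 8 and 29: predose and ~0.5, 1, 2, 3, 4, 6 and 8 h after oral dosing, plus 24 h on Days 1 and 29. Test compound was measured by LC-MS/MS (LLOQ 1 ng/ml). For BID regimens, AUC0–24 was taken as twice AUC0–12. Analysis covered patients with ≥1 evaluable profile.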"}, "[8]": {"tested_on": "JAK2^V617F-driven mouse model", "details": "cited from earlier work"}, "[9]": {"tested_on": "patients with myelofibrosis", "experiment": "MF-associated symptoms", "type": "in vivo, human", "method_in_brief": "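Symptoms were self-rated on the Myelofibrosis Symptom Assessment Form at baseline, on Day 1 of Cycles 2 and 4, then every 3 cycles, during daily oral dosing in 28-day cycles. Evaluable patients had ≥1 cycle treated and a baseline symptom score >2. Each symptom was scored for ≥50% reduction, with a subgroup of patients pretreated with a JAK2 inhibitor.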"}, "[10]": {"details": "individual patient with BMF improvement after 3 cycles, 125 mg QD"}, "[11]": {"details": "individual patients with BMF improvement after 3 cycles, 300 mg QD"}, "[12]": {"details": "patients without BMF improvement after 3 cycles (n=19)"}, "[13]": {"details": "36 evaluable patients, all cohorts"}, "[14]": {"details": "21 patients, doses ⩾300 mg QD, following 4 cycles"}}, "note": "Values joined by “and” are separate entries in the source; they are usually repeats but may differ in a detail not shown here. Equal values may be shown once. “Also recorded” adds a separate entry of the source.", "data": [{"molecule": "C[C@H](Nc1cc(-c2cnn(C)c2)cc(Nc2cnccn2)n1)c1ccc(F)cc1", "note": "[NS-018]", "values": [{"measurement": "Hemoglobin IWG-MRT clinical improvement", "setting": "[1]; all cohorts", "result": 4, "unit": "patients"}, {"measurement": "Hemoglobin improvement (⩾20 g/l increase)", "setting": "[1]; all cohorts", "result": 11, "unit": "patients"}, {"measurement": "Platelet IWG-MRT clinical improvement", "setting": "[1]; all cohorts", "result": 1, "unit": "patients"}, {"measurement": "Platelet improvement (100% increase)", "setting": "[1]; all cohorts", "result": 2, "unit": "patients"}, {"measurement": "Increase in Hb of ⩾20 g/l", "setting": "[1]; individual patient with BMF improvement after 3 cycles, 75 mg QD", "result": "✓ (not CI)"}, {"measurement": "100% increase in Plt count", "setting": "[1]; [10]", "result": "✓ (CI)"}, {"measurement": "Increase in Hb of ⩾20 g/l", "setting": "[1]; [10]", "result": "✓ (not CI)"}, {"measurement": "Increase in Hb of ⩾20 g/l", "setting": "[1]; individual patients with BMF improvement after 3 cycles, 300 mg BID", "result": "✓ (CI)"}, {"measurement": "100% increase in Plt count", "setting": "[1]; [11]", "result": "✓ (not CI)"}, {"measurement": "Increase in Hb of ⩾20 g/l", "setting": "[1]; [11]", "result": "✓ (CI)"}, {"measurement": "Increase in Hb of ⩾20 g/l", "setting": "[1]; individual patients with BMF improvement after 3 cycles, 400 mg BID", "result": "✓ (not CI)"}, {"measurement": "Patients achieving transfusion independence", "setting": "[1]; of the 10 patients transfusion dependent at baseline", "result": 3, "unit": "patients"}, {"measurement": "Hemoglobin responses", "setting": "[1]; [12]", "result": 2, "unit": "responses"}, {"measurement": "Platelet responses", "setting": "[1]; [12]", "result": "no platelet responses"}, {"measurement": "Median (range) cycles to splenic reduction ⩾50%", "setting": "[2]; 100 mg BID", "result": "7.5 (3–12) cycles"}, {"measurement": "Median (range) cycles to splenic reduction ⩾50%", "setting": "[2]; 200 mg BID", "result": 1, "unit": "cycles"}, {"measurement": "Median (range) cycles to splenic reduction ⩾50%", "setting": "[2]; 200 mg QD", "result": 3, "unit": "cycles"}, {"measurement": "Median (range) cycles to splenic reduction ⩾50%", "setting": "[2]; 250 mg BID", "result": 3, "unit": "cycles"}, {"measurement": "Median (range) cycles to splenic reduction ⩾50%", "setting": "[2]; 300 mg BID", "result": 1, "unit": "cycles"}, {"measurement": "Median (range) cycles to splenic reduction ⩾50%", "setting": "[2]; 300 mg QD", "result": "2 (1–8) cycles"}, {"measurement": "Median (range) cycles to splenic reduction ⩾50%", "setting": "[2]; 400 mg BID", "result": "1.5 (1–2) cycles"}, {"measurement": "Median (range) cycles to splenic reduction ⩾50%", "setting": "[2]; 400 mg QD", "result": 1, "unit": "cycles"}, {"measurement": "Patients achieving ⩾50% reduction in palpable spleen size", "setting": "[2]; [13]", "result": 56, "unit": "%"}, {"measurement": "Patients with splenic reduction of 100%", "setting": "[2]; [13]", "result": 31, "unit": "%"}, {"measurement": "Patients with 100% splenic reduction", "setting": "[2]; JAK2^V617F-negative responders", "result": 3, "unit": "patients"}, {"measurement": "Median duration of splenic response (range)", "setting": "[2]; all cohorts", "result": "5.5 (1–24) cycles"}, {"measurement": "Median (range) cycles to splenic reduction ⩾50%", "setting": "[2]; all dose cohorts", "result": "1 (1–12) cycles"}, {"measurement": "Patients achieving ⩾50% reduction in spleen size", "setting": "[2]; baseline spleen >10 cm", "result": 15, "unit": "patients"}, {"measurement": "Patients attaining 100% reduction in spleen size", "setting": "[2]; baseline spleen ⩽10 cm", "result": 5, "unit": "patients"}, {"measurement": "Patients achieving ⩾50% reduction in palpable spleen size", "setting": "[2]; evaluable patients with prior JAK2 inhibitor treatment", "result": 47, "unit": "%"}, {"measurement": "Patients achieving ⩾50% reduction in palpable spleen size", "setting": "[2]; evaluable patients with the JAK2^V617F mutation", "result": 50, "unit": "%"}, {"measurement": "Median (range) cycles to splenic reduction ⩾50%", "setting": "[2]; prior JAK2 inhibitor treatment", "result": "2 (1–12) cycles"}, {"measurement": "Patients with 100% splenic reduction", "setting": "[2]; responders with the JAK2^V617F mutation", "result": 8, "unit": "patients"}, {"measurement": "JAK2^V617F allele burden during treatment", "setting": "[3]; JAK2^V617F-positive patients", "result": "largely unchanged; also recorded: remained similar to the baseline value in almost all patients"}, {"measurement": "Patients with decrease in allele burden of ⩾25%", "setting": "[3]; at Cycle 7 in one and Cycle 16 in the other", "result": 2, "unit": "patients"}, {"measurement": "Patients with improvement of ⩾1 BMF grade", "setting": "[4]; after 3 cycles, 30 evaluable patients", "result": 37, "unit": "%"}, {"measurement": "Patients with unchanged BMF grade", "setting": "[4]; after Cycle 3, 30 evaluable patients", "result": 53, "unit": "%"}, {"measurement": "Patients with BMF worsening", "setting": "[4]; at completion of Cycle 3, 30 evaluable patients", "result": 10, "unit": "%"}, {"measurement": "Duration of BMF grade change", "setting": "[4]; individual patient, 75 mg QD", "result": 3, "unit": "cycles"}, {"measurement": "Duration of BMF grade change", "setting": "[4]; individual patient, 125 mg QD", "result": 12, "unit": "cycles"}, {"measurement": "Duration of BMF grade change", "setting": "[4]; individual patient, 250 mg BID", "result": 2, "unit": "cycles"}, {"measurement": "Duration of BMF grade change", "setting": "[4]; individual patient, 400 mg QD", "result": 6, "unit": "cycles"}, {"measurement": "Duration of BMF grade change", "setting": "[4]; individual patients, 300 mg BID", "result": "2 cycles and 1 cycles"}, {"measurement": "Duration of BMF grade change", "setting": "[4]; individual patients, 300 mg QD", "result": "3 cycles and 39 cycles and 9 cycles"}, {"measurement": "Duration of BMF grade change", "setting": "[4]; individual patients, 400 mg BID", "result": "1 cycles and 12 cycles"}, {"measurement": "Patients with BMF improvement maintained for >12 weeks", "setting": "[4]; of the 11 improved after 3 cycles", "result": 5, "unit": "patients"}, {"measurement": "Patients achieving BMF improvement from baseline later in the study", "setting": "[4]; of those with unchanged BMF grade after Cycle 3", "result": 6, "unit": "patients"}, {"measurement": "B2M, CRP, IL-18, myeloperoxidase and TNFR2 plasma levels", "setting": "[5]; [14]", "result": "Dose-dependent downregulation"}, {"measurement": "Erythropoietin, leptin and eotaxin-1 plasma levels", "setting": "[5]; [14]", "result": "dose-dependent upregulation"}, {"measurement": "Tumor necrosis factor-α and IL-6 levels", "setting": "[5]; after 4 weeks of treatment", "result": "unchanged"}, {"measurement": "Selectivity for JAK2 over JAK1", "setting": "[6]", "result": "specificity of this agent for JAK2 over JAK1"}, {"measurement": "Median inhibitory concentration", "setting": "[6]; in vitro kinase assay", "result": "subnanomolar range"}, {"measurement": "Time to maximum plasma concentration (Cmax)", "setting": "[7]; Day 8, postdosing, all dose cohorts, oral", "result": "1 to 2", "unit": "h"}, {"measurement": "Dose proportionality of systemic exposure", "setting": "[7]; based on Cmax on Day 8", "result": "approximately dose proportional"}, {"measurement": "Drug accumulation with multiple dosing", "setting": "[7]; exposure Days 8 vs 29", "result": "did not accumulate; also recorded: no evidence of drug accumulation"}, {"measurement": "half-life", "setting": "[7]; human, plasma, po", "result": "2 to 5", "unit": "h"}, {"measurement": "Splenomegaly", "setting": "[8]; JAK2^V617F-driven mouse model", "result": "reduced splenomegaly"}, {"measurement": "Leukocytosis, BMF and survival", "setting": "[8]; murine model", "result": "Improvements"}, {"measurement": "Peripheral blood erythrocyte or platelet counts", "setting": "[8]; murine model", "result": "without reducing"}, {"measurement": "Reductions in symptom scores achieved in at least some patients", "setting": "[9]; all symptoms measured", "result": "up to 100%"}, {"measurement": "Mean MF-SAF scores", "setting": "[9]; by Week 4, all 8 assessed symptoms, total evaluable population", "result": "reductions in mean MF-SAF scores"}, {"measurement": "Mean MF-SAF symptom score", "setting": "[9]; patients with previous JAK2 inhibitor treatment", "result": "reduction in mean score for all symptoms"}]}]}
